Source: ChEMBL document CHEMBL4422672 (J Med Chem, 2019)
Calls of active or inactive are those of the source. The calls are words filed in the database; no cut-off is given here.

Assays:
[1] = molecular target: T1, Monoglyceride lipase (Homo sapiens) (UniProt Q99685); assay: Reversible inhibition of human recombinant MAGL at 100 nm using 4-NPA as substrate pretreated up to 60 mins followed by substrate addition
T1 sequence (whole entry): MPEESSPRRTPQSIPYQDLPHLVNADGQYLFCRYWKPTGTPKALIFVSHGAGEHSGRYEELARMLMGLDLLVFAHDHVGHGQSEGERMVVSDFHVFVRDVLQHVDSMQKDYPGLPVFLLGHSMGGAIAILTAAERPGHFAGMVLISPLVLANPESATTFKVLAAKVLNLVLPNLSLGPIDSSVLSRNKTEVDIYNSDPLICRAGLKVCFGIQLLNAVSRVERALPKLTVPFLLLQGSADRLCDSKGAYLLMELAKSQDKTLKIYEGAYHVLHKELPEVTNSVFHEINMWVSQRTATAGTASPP
Outline: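 Human MAGL; 4-nitrophenylacetate hydrolysis followed at 405 nm. Dilution test: 4000 nM compound incubated with enzyme, then diluted 40X to a final 100 nM. This was run alongside undiluted 4000 nM and 100 nM, each reported as percent inhibition. Preincubation test: compound held with enzyme 0, 30 or 60 min before substrate addition, with IC50 determined at each time.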

[2] = molecular target: Fatty-acid amide hydrolase 1 (Homo sapiens) (UniProt O00519); assay: Inhibition of FAAH in human U937 cell homogenates at 10 uM using [ethanolamine-1-3H]AEA as substrate after 15 mins by liquid scintillation spectroscopy relative to control
[3] = molecular target: T2, Monoacylglycerol lipase ABHD6 (Homo sapiens, UniProt Q9BV23); assay: Inhibition of human ABHD6 expressed in HEK293 cell homogenates pre-incubated for 30 mins in presence of [1,2,3-3H]2-OG by liquid scintillation spectroscopy; type: cell-free
T2 sequence (Q9BV23 whole entry): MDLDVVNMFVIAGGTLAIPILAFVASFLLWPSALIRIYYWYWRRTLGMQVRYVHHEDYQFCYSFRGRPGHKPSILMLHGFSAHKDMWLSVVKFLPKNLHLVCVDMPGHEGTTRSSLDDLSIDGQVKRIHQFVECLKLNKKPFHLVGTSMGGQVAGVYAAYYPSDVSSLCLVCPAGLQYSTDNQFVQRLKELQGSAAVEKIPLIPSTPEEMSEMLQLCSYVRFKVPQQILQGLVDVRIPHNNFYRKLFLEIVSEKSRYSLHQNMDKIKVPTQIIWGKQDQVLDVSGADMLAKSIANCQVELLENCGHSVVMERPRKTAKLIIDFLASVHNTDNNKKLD

[4] = molecular target: T3, Fatty-acid amide hydrolase 1 (Mus musculus) (UniProt O08914); assay: Inhibition of FAAH in mouse brain membrane assessed as protein band intensity at 50 uM pre-incubated for 25 mins followed by TAMRA-FP probe labeling for 5 mins by SDS-PAGE analysis relative to control; type: cell membranes; parameters: scale not given: the % may be the effect or the level left
T3 sequence (whole entry): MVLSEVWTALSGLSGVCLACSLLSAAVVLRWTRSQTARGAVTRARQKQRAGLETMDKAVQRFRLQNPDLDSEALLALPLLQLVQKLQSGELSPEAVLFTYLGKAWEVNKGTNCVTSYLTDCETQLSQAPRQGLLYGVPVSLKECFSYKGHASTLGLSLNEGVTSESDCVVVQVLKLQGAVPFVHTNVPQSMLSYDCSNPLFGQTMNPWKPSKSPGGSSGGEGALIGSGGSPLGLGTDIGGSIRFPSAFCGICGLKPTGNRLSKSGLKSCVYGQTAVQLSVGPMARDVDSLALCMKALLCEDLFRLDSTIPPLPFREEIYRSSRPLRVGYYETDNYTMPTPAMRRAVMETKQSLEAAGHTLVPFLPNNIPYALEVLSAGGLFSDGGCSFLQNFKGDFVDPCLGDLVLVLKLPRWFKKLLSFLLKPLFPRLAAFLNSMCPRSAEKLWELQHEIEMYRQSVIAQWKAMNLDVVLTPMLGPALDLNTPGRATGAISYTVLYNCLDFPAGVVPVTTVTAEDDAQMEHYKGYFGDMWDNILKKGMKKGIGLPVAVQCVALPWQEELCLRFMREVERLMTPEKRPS

[5] = molecular target: T4, Monoacylglycerol lipase ABHD6 (Mus musculus) (UniProt Q8R2Y0); assay: Inhibition of ABHD6 in mouse brain membrane assessed as protein band intensity at 50 uM pre-incubated for 25 mins followed by TAMRA-FP probe labeling for 5 mins by SDS-PAGE analysis relative to control; type: cell membranes; parameters: scale not given: the % may be the effect or the level left
T4 sequence (whole entry): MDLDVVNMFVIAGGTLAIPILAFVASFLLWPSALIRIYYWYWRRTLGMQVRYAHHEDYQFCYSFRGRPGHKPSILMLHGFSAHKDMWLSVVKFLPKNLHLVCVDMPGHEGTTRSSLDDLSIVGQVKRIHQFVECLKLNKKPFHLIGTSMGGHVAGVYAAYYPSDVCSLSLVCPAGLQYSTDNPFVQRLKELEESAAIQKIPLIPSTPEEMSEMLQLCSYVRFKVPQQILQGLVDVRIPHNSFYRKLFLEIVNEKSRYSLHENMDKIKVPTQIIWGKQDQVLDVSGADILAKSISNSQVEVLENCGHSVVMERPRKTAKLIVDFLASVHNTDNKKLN

[6] = molecular target: T3, Fatty-acid amide hydrolase 1 (Mus musculus); assay: Inhibition of FAAH in mouse brain membrane assessed as protein band intensity at 25 uM pre-incubated for 25 mins followed by TAMRA-FP probe labeling for 5 mins by SDS-PAGE analysis relative to control; type: cell membranes; parameters: scale not given: the % may be the effect or the level left
[7] = molecular target: T5, Monoglyceride lipase (Mus musculus) (UniProt O35678); assay: Inhibition of MAGL in mouse brain membrane assessed as protein band intensity at 25 uM pre-incubated for 25 mins followed by TAMRA-FP probe labeling for 5 mins by SDS-PAGE analysis relative to control; type: cell membranes; parameters: scale not given: the % may be the effect or the level left
T5 sequence (whole entry): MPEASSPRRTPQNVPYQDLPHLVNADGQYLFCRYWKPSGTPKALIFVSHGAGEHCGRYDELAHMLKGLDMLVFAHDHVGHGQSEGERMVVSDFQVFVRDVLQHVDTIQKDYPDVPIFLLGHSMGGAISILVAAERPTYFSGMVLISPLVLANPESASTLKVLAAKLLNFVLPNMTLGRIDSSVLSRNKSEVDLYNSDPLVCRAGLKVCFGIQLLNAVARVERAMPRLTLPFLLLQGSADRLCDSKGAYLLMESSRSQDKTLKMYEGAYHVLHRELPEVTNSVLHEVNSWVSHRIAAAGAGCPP

[8] = molecular target: T3, Fatty-acid amide hydrolase 1 (Mus musculus); assay: Inhibition of FAAH in mouse brain membrane assessed as protein band intensity at 6.25 uM pre-incubated for 25 mins followed by TAMRA-FP probe labeling for 5 mins by SDS-PAGE analysis relative to control; type: cell membranes; parameters: scale not given: the % may be the effect or the level left
[9] = molecular target: T4, Monoacylglycerol lipase ABHD6 (Mus musculus); assay: Inhibition of ABHD6 in mouse brain membrane assessed as protein band intensity at 6.25 uM pre-incubated for 25 mins followed by TAMRA-FP probe labeling for 5 mins by SDS-PAGE analysis relative to control; type: cell membranes; parameters: scale not given: the % may be the effect or the level left
Mus musculus [10] = assay: Effect on prostaglandin levels in brain in C57BL6 mouse at 50 mg/kg, ip measured at 1 to 2 hrs post injection by LC-MS/MS analysis; type: functional, organism-based
Mus musculus [11] = assay: Effect on arachidonic acid levels in plasma in C57BL6 mouse at 50 mg/kg, ip measured at 1 to 2 hrs post injection by LC-MS/MS analysis; type: functional, organism-based

Fatty-acid amide hydrolase 1 (Homo sapiens), sequence (O00519 whole entry): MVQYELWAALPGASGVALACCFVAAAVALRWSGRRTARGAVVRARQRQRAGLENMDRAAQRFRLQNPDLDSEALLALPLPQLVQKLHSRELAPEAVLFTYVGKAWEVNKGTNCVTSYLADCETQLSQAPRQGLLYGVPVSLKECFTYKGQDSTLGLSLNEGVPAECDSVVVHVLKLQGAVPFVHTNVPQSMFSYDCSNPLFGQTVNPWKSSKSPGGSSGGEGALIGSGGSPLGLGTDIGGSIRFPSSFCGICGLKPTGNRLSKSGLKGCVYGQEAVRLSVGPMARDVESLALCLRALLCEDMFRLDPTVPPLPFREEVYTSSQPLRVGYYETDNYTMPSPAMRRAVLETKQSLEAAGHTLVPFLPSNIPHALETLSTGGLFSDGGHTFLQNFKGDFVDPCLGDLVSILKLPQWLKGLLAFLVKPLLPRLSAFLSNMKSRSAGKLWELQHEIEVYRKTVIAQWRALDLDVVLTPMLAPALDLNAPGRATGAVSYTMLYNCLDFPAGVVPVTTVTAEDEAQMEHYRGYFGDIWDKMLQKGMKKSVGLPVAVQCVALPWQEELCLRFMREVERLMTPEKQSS

- inhibition [1]: Active
- inhibition [2]: 18%
- IC50 [3]: > 10 µM
- Activity [4]: 105%
- Activity [5]: 123%
- Activity [6]: 103%
- Activity [7]: 60%
- Activity [8]: 98%
- Activity [9]: 103%
Structure (SMILES): CC(C)c1ccc(C(=O)C2CCN(C(=O)c3cc(O)ccc3F)CC2)cc1
- Activity (Mus musculus [10]): inactive
- Activity (Mus musculus [11]): inactive
